Source: ChEMBL document CHEMBL4350958, “Rational Design of Short Peptide Variants by Using Kunitzin-RE, an Amphibian-Derived Bioactivity Peptide, for Acquired Potent Broad-Spectrum Antimicrobial and Improved Therapeutic Potential of Commensalism Coinfection of Pathogens” (J Med Chem, 2019)
Converted amounts (≈) assume the structure as drawn.

Assays:
[1] = tested on: Escherichia coli; assay: Bactericidal activity against Escherichia coli UB1005 incubated for 24 hrs followed by replating on agar plate and measured after overnight incubation; format: functional; settings: for MBC: UB1005, 24 h, read-out: MBC>99.9
Procedure, shortened: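 Mid-log bacteria diluted in MHB to (0.5–1) × 10^5 CFU/mL and mixed 1:1 with peptide serially diluted in 0.2% BSA. After 24 h at 37 °C, 50 μL of each mixture was plated on agar and incubated overnight. MBC taken as the lowest concentration killing >99.9% of cells. At least three independent experiments, each with three technical replicates.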

[2] = tested on: Staphylococcus aureus; assay: Bactericidal activity against Staphylococcus aureus ATCC 29213 incubated for 24 hrs followed by replating on agar plate and measured after overnight incubation; format: functional; settings: for MBC: ATCC 29213, 24 h, read-out: MBC>99.9
Procedure, shortened: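 After the 24 h, 37 °C MHB microdilution MIC assay, 50 μL from each well was plated on agar and incubated overnight. MBC taken as lowest peptide concentration killing >99.9% of cells. At least three independent experiments, each with three technical replicates.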

[3] = tested on: Escherichia coli; assay: Antibacterial activity against Escherichia coli ATCC 25922 measured after 18 to 24 hrs in presence of NH4Cl; format: functional
[4] = Therapeutic index, ratio of MHC10 for hemolytic activity in human RBC to MIC95 against Staphylococcus aureus ATCC 25923; format: toxicity; settings: human red blood cells (erythrocytes), read-out: TI
Procedure, shortened: (§1)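 Therapeutic index = MHC divided by MIC. MHC is the lowest concentration giving >10% lysis of human RBC (1 h, 37 °C, 1-128 µM, A576). MIC is 95% growth inhibition by broth microdilution: bacteria in MHB 24 h at 37 °C; Candida in MOPS-buffered RPMI 1640 at (0.5–1) × 10^3 CFU mL−1, 48 h at 28 °C.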

[5] = Therapeutic index, ratio of MHC10 for hemolytic activity in human RBC to MIC95 against Escherichia coli ATCC 25922; format: toxicity; settings: human red blood cells (erythrocytes), pooled result: one value given for 9 cell lines, strains, targets or settings, read-out: TI; procedure, shortened: as §1
[6] = Conformational stability in sodium dodecyl sulfate assessed as beta-sheet conformation by measuring absorption spectra at maximum dichroic band at 35 uM by CD spectra analysis; format: physicochemical
Procedure, shortened: (§2)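 CD spectra from 190 to 250 nm of peptide at 35 μM in 10 mM PBS, 30 mM SDS micelles or 50% TFE, recorded in a 1.0-mm quartz cell. Ellipticity was converted to mean residue ellipticity. Three independent scans, each averaged over more than 3 runs.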

[7] = tested on: Candida albicans; assay: Antifungal activity against Candida albicans cgmcc2.2086 measured after 48 hrs in presence of ZnCl by broth microdilution method; format: functional
[8] = tested on: Staphylococcus aureus; assay: Antibacterial activity against Staphylococcus aureus ATCC 29213 measured after 24 hrs; format: functional
Procedure, shortened: (§3)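 Broth microdilution modified from NCCLS. Mid-log bacteria at (0.5–1) × 10^5 CFU mL−1 in MHB, mixed with peptides serially diluted in 0.2% BSA. Incubated 24 h at 37 °C, read at A492. MIC taken as lowest concentration giving 95% growth inhibition. At least three independent experiments, each with three technical replicates.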

[9] = Cytotoxicity against mouse RAW264.7 cells assessed as cell viability at 2 to 64 uM measured after 18 to 24 hrs by MTT assay relative to control; format: cell-based; settings: RAW264.7 cells, read-out: Activity
Procedure, shortened: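 MTT assay: RAW264.7 cells seeded at 1.0–2.0×10^4 per well and exposed to peptide (2–64 µM) for 18–24 h at 37 °C in 5% CO2. MTT (0.5 mg/mL) added for 4 h, formazan dissolved in DMSO, read at 570 nm. At least three independent experiments with triplicate wells.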

[10] = tested on: Candida albicans; assay: Fungicidal activity against Candida albicans cgmcc2.2086 incubated for 48 hrs followed by replating on YM agar plate and measured after 48 hrs; format: functional
Procedure, shortened: (§4)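 Yeast diluted in MOPS-buffered RPMI 1640 to (0.5–1) × 10^3 CFU/mL (CLSI M27-A2, modified) and mixed 1:1 with peptide serially diluted in 0.2% BSA. After 48 h at 28 °C, 50 μL per well was plated on YM agar and incubated 48 h at 28 °C. MFC taken as the lowest concentration killing ≥99.9% of cells. Three or more independent experiments, triplicate wells.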

[11] = tested on: Candida albicans; assay: Antifungal activity against Candida albicans cgmcc2.2086 measured after 48 hrs in presence of NH4Cl by broth microdilution method; format: functional
[12] = tested on: Escherichia coli; assay: Antibacterial activity against Escherichia coli K99 measured after 24 hrs; format: functional
Procedure, shortened: (§5)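 Broth microdilution adapted from NCCLS. Mid-log bacteria were diluted in MHB to a final (0.5–1) × 10^5 CFU mL−1. Peptides were serially diluted in 0.2% BSA and mixed with an equal volume of cells. After 24 h at 37 °C, MIC was read at A492 as the lowest concentration inhibiting 95% of growth. At least three independent experiments, each with three technical replicates.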

[13] = tested on: Candida albicans; assay: Antifungal activity against Candida albicans cgmcc2.2086 measured after 48 hrs by broth microdilution method; format: functional
Procedure, shortened: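 Modified CLSI M27-A2 microdilution. Yeast colonies were diluted in MOPS-buffered RPMI 1640 to a final (0.5–1) × 10^3 CFU mL−1 and mixed with an equal volume of peptide serially diluted in 0.2% BSA. After 48 h at 28 °C, MIC was read at A492 as the lowest concentration inhibiting 95% of growth. At least three independent experiments, each with three technical replicates.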

[14] = tested on: Candida parapsilosis; assay: Fungicidal activity against Candida parapsilosis cgmcc2.3989 incubated for 48 hrs followed by replating on YM agar plate and measured after 48 hrs; format: functional; procedure, shortened: as §4
[15] = Conformational stability in sodium dodecyl sulfate assessed as beta-sheet conformation by measuring absorption spectra at minimum dichroic band at 35 uM by CD spectra analysis; format: physicochemical; procedure, shortened: as §2
[16] = tested on: Staphylococcus aureus; assay: Antibacterial activity against Staphylococcus aureus ATCC 25923 measured after 24 hrs; format: functional; procedure, shortened: as §3
[17] = Therapeutic index, ratio of MHC10 for hemolytic activity in human RBC to MIC95 against Staphylococcus epidermidis ATCC 12228; format: toxicity; settings: human red blood cells (erythrocytes), read-out: TI; procedure, shortened: as §1
[18] = tested on: Salmonella typhimurium; assay: Antibacterial activity against Salmonella typhimurium ATCC 14028 measured after 24 hrs; format: functional, Salmonella enterica subsp. enterica serovar Typhimurium; procedure, shortened: as §5
[19] = Conformational stability in sodium dodecyl sulfate at 35 uM by CD spectra analysis; format: physicochemical; procedure, shortened: as §2
[20] = Salmonella enterica, ATCC 14028, 24 h
[21] = Salmonella enterica subsp. enterica serovar Typhimurium

| Molecule | MBC [1] | MBC [2] | MIC95 [3] | selectivity ratio [4] | selectivity ratio [5] | Wavelength of maximum dichroic band [6] | MIC95 ([7]; cgmcc2.2086, 48 h) | MIC95 ([8]; ATCC 29213, 24 h) | viability at up to 64 µM [9] | MFC<=99.9 [10] | MIC95 ([11]; cgmcc2.2086, 48 h) | MIC95 ([12]; K99, 24 h) | MIC95 ([13]; cgmcc2.2086, 48 h) | MFC<=99.9 [14] | Activity [15] | MIC95 ([16]; ATCC 25923, 24 h) | selectivity ratio [17] | MIC95 [18, 20] | other results |
| --- | --- | --- | --- | --- | --- | --- | --- | --- | --- | --- | --- | --- | --- | --- | --- | --- | --- | --- | --- |
| H-AARIILRFRFR-NH2 | 8 µM | 4 µM | 4 µM | 128 | 43.5 | 200 nm | 8 µM | 2 µM | 90 to 100% | 16 µM | 4 µM | 2 µM | 8 µM | 8 µM | 216 to 220 nm | 2 µM | 128 | 4 µM |  |
| H-AARIILRIRFR-NH2 | 8 µM | 4 µM | 4 µM | 64 | 37.3 | 200 nm | 8 µM | 2 µM | 90 to 100% | 8 µM | 8 µM | 4 µM | 8 µM | 8 µM | 216 to 220 nm | 2 µM | 64 | 2 µM |  |
| H-AAKIILNPKFR-NH2 |  |  | > 128 µM | 2 | 2 |  | > 128 µM | > 128 µM | 90 to 100% |  | > 128 µM | > 128 µM | > 128 µM |  |  | > 128 µM | 2 | > 128 µM | Stability [19]: Unstable |
| POLYMYXIN B |  |  | 2 µM |  |  |  |  |  |  |  |  |  |  | 16 µM |  |  |  |  | MBC>99.9 [1]: 2 µM; MBC>99.9 [2]: 64 µM; MIC95 [7]: 32 µM; MIC95 [8]: 32 µM; MFC (≥99.9% killing) [10]: 64 µM; MIC95 [11]: 32 µM; MIC95 [12]: 1 µM; MIC95 [13]: 32 µM; MIC95 [16]: 64 µM; MIC95 [18, 21]: 2 µM |
| H-AARIILRLRFR-NH2 | 8 µM | 4 µM | 4 µM | 128 | 64 | 200 nm | 8 µM | 2 µM | 90 to 100% | 16 µM | 8 µM | 2 µM | 8 µM | 8 µM | 216 to 220 nm | 2 µM | 128 | 4 µM |  |
| H-AARIILRYRFR-NH2 | 8 µM | 8 µM | 8 µM | 64 | 47 | 200 nm | 64 µM | 4 µM | 90 to 100% | 64 µM | 64 µM | 4 µM | 32 µM | 128 µM | 216 to 220 nm | 8 µM | 64 | 8 µM |  |
| H-AARIILRARFR-NH2 | 4 µM | 8 µM | 2 µM | 90.5 | 69.1 | 200 nm | 16 µM | 4 µM | 90 to 100% | 32 µM | 16 µM | 2 µM | 16 µM | 16 µM | 216 to 220 nm | 4 µM | 90.5 | 4 µM |  |
| H-AARIILRTRFR-NH2 | 8 µM | 32 µM | 8 µM | 16 | 27.4 | 200 nm | > 128 µM | 16 µM | 90 to 100% |  | > 128 µM | 4 µM | 128 µM |  | 216 to 220 nm | 16 µM | 16 | 16 µM |  |
| GENTAMICIN |  |  | 1 µM |  |  |  |  |  |  |  |  |  |  |  |  |  |  |  | MBC>99.9 [1]: 1 µM; MBC>99.9 [2]: 1 µM; MIC95 [7]: > 128 µM; MIC95 [8]: 1 µM; MIC95 [11]: > 128 µM; MIC95 [12]: 0.5 µM; MIC95 [13]: > 128 µM; MIC95 [16]: 1 µM; MIC95 [18, 21]: 2 µM |
| H-AARIILRNRFR-NH2 | 32 µM |  | 16 µM | 2 | 9.33 |  | > 128 µM | > 128 µM | 90 to 100% |  | > 128 µM | 16 µM | > 128 µM |  |  | > 128 µM | 2 | 32 µM | Stability [19]: Unstable |
| CC(C)(O/N=C(\C(=O)N[C@@H]1C(=O)N2C(C(=O)[O-])=C(C[n+]3ccccc3)CS[C@H]12)c1csc(N)n1)C(=O)O [CEFTAZIDIME] | 2 µM (≈ 1.09 µg/mL) | 16 µM (≈ 8.75 µg/mL) | 2 µM |  |  |  | > 128 µM | 16 µM (≈ 8.75 µg/mL) |  |  | > 128 µM | 0.5 µM (≈ 0.273 µg/mL) | > 128 µM |  |  | 16 µM (≈ 8.75 µg/mL) |  | 1 µM (≈ 0.547 µg/mL) |  |
| H-AARIILRWFRR-NH2 | 4 µM | 8 µM | 2 µM | 53.8 | 87.1 | 200 nm | 8 µM | 4 µM | 90 to 100% | 8 µM | 8 µM | 2 µM | 8 µM | 8 µM | 216 to 220 nm | 8 µM | 53.8 | 4 µM |  |
| H-AARIILRPRFR-NH2 | 16 µM |  | 16 µM | 2 | 16 |  | > 128 µM | > 128 µM | 90 to 100% |  | > 128 µM | 16 µM | > 128 µM |  |  | > 128 µM | 2 | 16 µM | Stability [19]: Unstable |
| H-AARIILRDRFR-NH2 |  |  | > 128 µM | 2 | 2 |  | > 128 µM | > 128 µM | 90 to 100% |  | > 128 µM | > 128 µM | > 128 µM |  |  | > 128 µM | 2 | > 128 µM | Stability [19]: Unstable |
